One compound from ChEMBL document CHEMBL1649392, “Synthesis of substituted 3-amino-N-phenyl-1H-indazole-1-carboxamides endowed with antiproliferative activity” (Eur J Med Chem, 2011) can be followed below.

As a reminder, the GI50 is the concentration that inhibits growth by half. Lower therefore signals more potent growth inhibition.

The nature of the data set: Cytotoxicity in HFF cells after 72 hrs by trypan blue exclusion assay. The data set is classed as cell-based. To be noted: human. Summed up: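 Human normal fibroblasts, 2 × 10⁵ per well, seeded in RPMI 1640 with 10% fetal calf serum plus penicillin and streptomycin at 37 °C under CO₂. Compound added after 24 h. Living cells counted at 72 h by trypan blue exclusion, expressed as percent of control proliferation; GI50 derived.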

As to `CCCCOc1ccc(NC(=O)n2nc(N)c3cc(N)ccc32)cc1`, the GI50 at 72 h was 32 µM.
